# Shown are actives, neighbours in structure and some others; about 3.3% of the full set was active somewhere.
# ABCB6 inh MLPCN: ABCB6 transporter inhibitors, primary screen, K562-ABCB6 cells, flow cytometry, MLPCN library. ATP-binding cassette sub-family B member 6 (Homo sapiens), Q9NP58. K562-ABCB6 porphyrin accumulation, 1 h; hits give low values. fluorescence ratio to DMSO, % at 10 µM. 0.19% of 360,000 active. AID 602162, 2011;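 active = fluorescence ratio to DMSO below 75%, the collection mean minus 3 SD; inconclusive = too few cells collected in the well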;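 note: signal is porphyrin accumulated inside mitochondria; 100% equals median channel fluorescence of DMSO control wells; lower ratio means ABCB6 inhibition with less porphyrin fluorescence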
# Target sequence (Q9NP58 whole entry, looked up): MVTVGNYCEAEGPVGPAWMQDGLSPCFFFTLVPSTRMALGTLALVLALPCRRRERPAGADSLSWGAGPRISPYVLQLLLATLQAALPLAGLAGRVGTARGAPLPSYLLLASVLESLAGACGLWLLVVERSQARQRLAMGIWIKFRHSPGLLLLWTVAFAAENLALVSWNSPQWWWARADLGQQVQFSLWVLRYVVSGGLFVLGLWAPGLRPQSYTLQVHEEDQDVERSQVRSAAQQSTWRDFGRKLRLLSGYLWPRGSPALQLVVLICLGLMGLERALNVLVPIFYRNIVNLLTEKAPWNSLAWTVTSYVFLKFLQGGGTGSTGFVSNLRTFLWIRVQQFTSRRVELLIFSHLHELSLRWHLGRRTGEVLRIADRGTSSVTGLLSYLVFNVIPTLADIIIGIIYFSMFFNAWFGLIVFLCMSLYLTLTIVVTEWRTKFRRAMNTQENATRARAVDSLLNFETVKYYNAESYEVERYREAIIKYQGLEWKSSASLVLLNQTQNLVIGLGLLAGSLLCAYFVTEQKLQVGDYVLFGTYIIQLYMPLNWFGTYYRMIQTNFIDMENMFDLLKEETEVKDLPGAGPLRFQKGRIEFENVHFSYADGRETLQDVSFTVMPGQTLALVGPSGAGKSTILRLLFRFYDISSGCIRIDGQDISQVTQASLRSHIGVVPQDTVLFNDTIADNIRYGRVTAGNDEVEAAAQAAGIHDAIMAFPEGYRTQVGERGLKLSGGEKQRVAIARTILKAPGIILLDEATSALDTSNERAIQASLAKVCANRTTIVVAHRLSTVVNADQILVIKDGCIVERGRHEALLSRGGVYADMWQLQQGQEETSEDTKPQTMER
# ATG4B inh: ATG4B protease inhibitors, primary screen, biochemical, fluorescence, uHTS; AID 504462, 2011; ATG4B cleavage of LC3-PLA2, NBD-HPC fluorescence, 1 h; Cysteine protease ATG4B (Homo sapiens), Q9Y4P1; inhibition, % at 8.33 µM; 0.51% of 340,000 active; in the data active = inhibition above about 40%
# Myeloid diff 2: induction of myeloid progenitor differentiation, primary screen, cell-based, flow cytometry, MLPCN library; ER-HoxA9 myeloid progenitors, lysozyme-GFP differentiation; calls only at 10 µM; 1% of 360,000 active; AID 624256, 2012;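 active = normalized GFP-positive differentiation at or above the plate's own cutoff, the solvent-only control mean plus 3 SD; inconclusive = no clear call, values can overlap the other calls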;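 note: cells exposed to compound for four days before flow analysis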
# Arrestin-AP2 inh: inhibitors of beta-arrestin/AP2 binding, primary screen, biochemical, GPCR trafficking, flow cytometry; FITC-arrestin peptide / GST-AP2 beads; AP2 beta2 appendage carries R879A mutation; inhibition, % at 10 µM; 0.31% of 340,000 active; AID 504490, 2011;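 active = inhibition above a set limit, near 3 SD of compounds lacking own fluorescence, cut at about 54% in these data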;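 note: plate controls were DMSO wells for no effect and 5 µM unlabelled arrestin peptide for full effect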
#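 Assay system: GST-AP2 R879A bound to glutathione beads, E. coli-expressed; Medium: PBS with 0.05% Tween 20 and 0.1% BSA; Also added: fluorescein-tagged arrestin peptide at 50 nM final; Timing: 12 min plus 1 h, RT; Measured by: flow cytometry, FL1 (488/535 nm); Evaluation: percent drop in bead-associated FITC signal.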
# Granule exo inh: LAMP-1 surface exposure blockers, TALL-104 cells – cell-based, flow cytometry, MLPCN library, primary screen. TALL-104 LAMP-1 surface exposure; cells stimulated with thapsigargin and PMA. inhibition, % at 10 µM. 0.66% of 360,000 active. AID 651702, 2012;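 active = inhibition above about 55%, limit read from the data; inconclusive = no clear call, values can overlap the other calls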
# CendR NRP1 mod: modulators of CendR peptide binding to NRP-1, primary screen, biochemical, fluorescence polarization, uHTS. AID 602438, 2012. Neuropilin-1 (Homo sapiens), O14786. inhibition, % at 25 µM. 0.85% of 360,000 active. FAM-RPARPAR peptide binding to NRP-1;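 active = inhibition or corrected inhibition above about 18%, plus a signal ratio from 0.5 to 1.5, limit read from the data, passing the limit was not always enough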
# Myeloid diff: inducers of myeloid progenitor differentiation, confirmation, cell-based, GFP/Mac1 flow cytometry, cherry pick 01; shares compounds with Myeloid diff 2; ER-HoxA9 myeloid progenitors, GFP/Mac1 double-positive flow; calls only; 2% of 2,300 active;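 active = share of green or green-and-red cells above 9 and 9% in run 1 or 4 and 3% in run 2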
# GFP autofluor: flagged as fluorescent in myeloid differentiation counter-screen; shares compounds with Myeloid diff 2; fluorescence response, % (no concentration beside the values); ER-HoxA9 myeloid progenitors, no estrogen, GFP autofluorescence flow cytometry; vehicle wells 0%, positive control 100%; AID 651707; 7.4% of 2,300 active;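 active = over 5% cells positive for green fluorescent reporter, or over 2% positive for both it and APC stain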;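 note: range taken on the double positive population between DMSO and positive control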
# * = called active by the depositor; i = inactive; ? = inconclusive; · = not tested or not shown; + = active, no number.
SMILES,ABCB6 inh MLPCN,ATG4B inh,Myeloid diff 2,Arrestin-AP2 inh,Granule exo inh,CendR NRP1 mod,Myeloid diff,GFP autofluor
COc1ccc(C(=O)NCCCc2nc3ccccc3n2Cc2ccccc2C)cc1OC,98.0,-11.2,+,5.0,14.5,-10.1,i,0.6
COc1ccc(C(=O)NCCNc2nc3ccc(C)cc3cc2C#N)cc1OC,95.0,-15.7,i,0.9,1.0,9.6,·,·
Cc1cccc(C(=O)NC(=S)Nc2ccccc2C(F)(F)F)c1,95.0,21.7,i,2.2,-5.6,8.0,·,·
CC(C)Nc1nc(NCCN2CCCC2)c2sc(-c3ccccc3)cc2n1,101.0,·,+,·,1.2,11.6,i,0.5
Clc1ccc(Cn2ncc3c(N4CCN(c5ccccc5)CC4)ncnc32)cc1,95.0,·,+,·,7.4,3.9,+,0.0
O=C(OCC(=O)c1c[nH]c2ccccc12)c1cccc(S(=O)(=O)N2CCCCCC2)c1,99.0,7.2,i,16.6,10.5,7.0,i,0.0
CC(Sc1nn(-c2ccccc2)c(=S)s1)C(=O)NCC1CCCO1 (centres undefined),100.0,-5.9,i,-0.6,-1.6,-7.7,i,0.5
C[C@@H]1CN([C@H](C)CO)S(=O)(=O)c2ccc(Br)cc2O[C@H]1CN(C)C(=O)Nc1cccc(F)c1,102.0,·,i,·,9.2,-7.4,i,0.0
O=C(CN1C(=O)NC2(CCc3ccccc3C2)C1=O)NCc1ccco1 (centres undefined),100.0,-0.3,i,33.1,4.4,16.4,i,0.0
CN1CCN(Cc2nc(Cc3ccccc3)no2)CC1c1ccccc1 (centres undefined),99.0,2.8,i,-0.7,7.6,9.2,i,0.0
CC(C)(C)OC(=O)N1CCCN(C(=O)c2ccc(Cl)cc2)CC1,98.0,-7.5,i,-16.1,-1.6,1.6,·,·
O=C(NNS(=O)(=O)c1ccc(F)cc1F)c1csc(-c2cccnc2)n1,104.0,-14.7,i,5.6,-1.8,11.1,·,·
Cc1ccc(CC(CC(=O)O)C(=O)NC2CCCCC2)cc1 (centres undefined),102.0,-2.9,+,8.3,0.5,11.2,i,0.0
COc1ccc(C2=NN(C(N)=S)C(c3ccco3)C2)cc1 (centres undefined),126.0,-12.0,+,-12.9,0.8,-18.8,i,0.0
CCc1nnc(NC(=O)CCC(=O)N2CCCC2)s1,89.0,-12.9,i,2.9,3.1,-3.5,·,·
CCCn1nnc(NC(=O)c2cc(Br)ccc2OC)n1,99.0,-4.9,i,13.2,-0.7,4.3,i,0.0
O=C(NCc1nc2ccccc2[nH]1)C1=C[C@H](c2ccccc2)C[C@H](OCc2ccc(CO)cc2)O1,98.0,-5.2,i,6.6,13.6,4.3,·,·
COc1cc(S(=O)(=O)n2ccc(C)n2)c(OC)cc1Cl,102.0,6.4,+,4.4,-0.4,14.9,i,0.0
COc1cc2oc(=O)cc(-c3ccc(-c4ccc(C#N)cc4)cc3)c2c(OC)c1OC,96.0,3.3,i,13.7,-5.3,-5.8,i,0.0
CC(C)N(C(=O)CN(C#N)c1nc(N(C)C)nc(N(C)C)n1)c1ccccc1,90.0,2.7,i,0.3,3.3,0.3,i,0.0
CN1C2CCC1/C(=C\c1ccccc1F)C(=O)/C2=C/c1ccccc1F,101.0,27.0,i,2.7,6.7,3.1,i,0.5
Cc1nc2cc(Oc3nc(NCCN(C)C)nc4ccsc34)ccc2s1,94.0,·,+,·,?,3.6,i,0.5
O=C(CN1CCCc2ccccc21)NC(=O)NCc1ccccc1,106.0,-4.1,i,-12.5,2.0,-17.1,·,·
COc1ccc(CNC(=O)C2=C(C)C(=O)OC23CCC(C)CC3)cc1 (centres undefined),95.0,-4.5,i,-2.2,6.6,-6.6,·,·
Cc1cc(C)n2nc3nc4c(cc3c2n1)CCCC4,126.0,0.5,i,6.0,6.5,129.9,i,0.0
SMILES,ABCB6 inh MLPCN,ATG4B inh,Myeloid diff 2,Arrestin-AP2 inh,Granule exo inh,CendR NRP1 mod,Myeloid diff,GFP autofluor
CCOc1ccc(/C=N/NC(=O)c2c(C)n(C)c3ccc(OC)cc23)cc1,106.0,-0.8,i,-9.7,2.2,-2.6,·,·
CC1CC(=O)c2cnc(N)nc2C1 (centres undefined),105.0,-9.3,i,-4.2,4.0,-3.6,·,·
CC1=NNC(=O)C1CC(=O)N/N=C/C(Br)=C/c1ccccc1 (centres undefined),101.0,-4.3,i,-12.5,17.4,-1.3,·,·
Cc1cc(C)cc(Oc2nc3ccccn3c(=O)c2/C=C(\C#N)C(=O)NC2CCS(=O)(=O)C2)c1 (centres undefined),102.0,1.3,i,9.3,10.0,-0.8,·,·
Cc1cc(OCc2cn(CC(=O)c3ccc(O)cc3)nn2)ccc1[N+](=O)[O-],98.0,5.2,i,31.5,0.4,2.1,·,·
O=C(O)CCCN1C(=O)/C(=C\c2ccc(-c3nc4ccccc4s3)o2)SC1=S,101.0,0.3,+,24.2,76.2*,-175.9,i,0.0
CCOc1ccc(NC(=O)/C=C/c2ccc(OC)cc2)c([N+](=O)[O-])c1,93.0,-0.5,i,-0.7,-3.8,-55.1,i,0.0
CCC(=O)NC(=S)Nc1ccc(NC(=O)c2ccccc2[N+](=O)[O-])cc1,99.0,-13.4,i,-9.7,1.8,0.5,i,0.7
c1cc(SC2CCCCC2)cc(-c2nc3cnccn3c2NC2CCCCC2)c1,109.0,-7.2,i,25.6,-0.6,-38.6,i,0.0
O=C1C(=Cc2ccco2)CCCC1=Cc1ccco1,142.0,8.6,i,12.1,6.1,20.6,i,18.9*
CC[C@]12c3[nH]c4ccc(Cl)cc4c3CCN1C(=O)[C@@H](CC(=O)NCCc1ccccn1)C[C@@H]2C(=O)N1CCN(C(=O)C2CC2)CC1,96.0,1.9,i,1.7,-2.5,-4.7,i,0.0
CC(OC(=O)/C=C/c1cccc(F)c1)C(=O)NC1CCCCC1C (centres undefined),101.0,-9.8,i,0.0,-1.2,-6.4,·,·
CC(C)c1ccc(N(CC(=O)NCc2ccc(F)cc2)C(=O)c2snc(C(N)=O)c2N)cc1,91.0,14.0,i,38.2,9.9,2.4,·,·

# Assay outcomes deposited in PubChem BioAssay by several laboratories.
